According to ChEMBL document CHEMBL1141363, “Synthesis and evaluation of novel heterocyclic MMP inhibitors” (Bioorg Med Chem Lett, 2007):

What was measured:
[1] = biological target: T1, Interstitial collagenase (Homo sapiens, UniProt P03956); assay: Inhibition of MMP1
T1 sequence (P03956 whole entry): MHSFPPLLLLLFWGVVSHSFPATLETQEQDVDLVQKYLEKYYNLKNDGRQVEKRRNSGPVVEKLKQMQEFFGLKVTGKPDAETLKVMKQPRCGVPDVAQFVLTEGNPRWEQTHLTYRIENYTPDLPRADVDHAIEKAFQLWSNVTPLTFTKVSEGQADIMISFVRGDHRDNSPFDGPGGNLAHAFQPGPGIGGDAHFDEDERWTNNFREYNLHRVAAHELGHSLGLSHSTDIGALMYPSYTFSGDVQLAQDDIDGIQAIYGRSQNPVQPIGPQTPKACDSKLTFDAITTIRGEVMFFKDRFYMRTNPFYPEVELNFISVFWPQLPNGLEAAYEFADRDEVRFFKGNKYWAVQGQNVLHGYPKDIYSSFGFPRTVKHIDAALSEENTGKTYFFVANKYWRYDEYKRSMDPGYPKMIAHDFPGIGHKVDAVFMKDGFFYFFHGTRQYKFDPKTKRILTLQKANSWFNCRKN
In short: (§1)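 Catalytic domains used at final levels of 85 nM (MMP-1), 24 nM (MMP-2), 18 nM (MMP-9) and 84 nM (MMP-12). Each enzyme was premixed with compound (serial 1:2 dilutions, 150 to 1.2) for 30 min at 37 °C. Substrate was added in 50 mM Hepes with 5 mM CaCl2 and 0.05% w/w Brij-35, pH 7.5, then incubated 30 min. Fluorescence read at ex 328/em 393 nm over 45 min, every 50 s.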

[2] = biological target: 72 kDa type IV collagenase (Homo sapiens, UniProt P08253); assay: Inhibition of MMP2; in short: as §1
[3] = biological target: Matrix metalloproteinase-9 (Homo sapiens, UniProt P14780); assay: Inhibition of MMP9; in short: as §1
[4] = biological target: Macrophage metalloelastase (Homo sapiens, UniProt P39900); assay: Inhibition of MMP12; in short: as §1
Chain of Macrophage metalloelastase (P39900 whole entry): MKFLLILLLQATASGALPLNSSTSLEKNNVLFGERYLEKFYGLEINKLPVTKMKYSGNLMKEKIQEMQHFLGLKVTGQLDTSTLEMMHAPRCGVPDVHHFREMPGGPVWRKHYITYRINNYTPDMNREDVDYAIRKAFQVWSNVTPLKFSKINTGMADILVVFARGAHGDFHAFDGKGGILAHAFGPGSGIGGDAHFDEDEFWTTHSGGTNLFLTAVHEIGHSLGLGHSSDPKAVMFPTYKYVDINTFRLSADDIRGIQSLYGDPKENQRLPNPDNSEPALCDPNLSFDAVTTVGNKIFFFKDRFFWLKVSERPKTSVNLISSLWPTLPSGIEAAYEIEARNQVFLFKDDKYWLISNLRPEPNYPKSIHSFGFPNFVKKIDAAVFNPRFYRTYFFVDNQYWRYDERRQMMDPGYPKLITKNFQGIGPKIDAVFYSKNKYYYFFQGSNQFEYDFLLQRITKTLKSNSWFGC

Chain of Matrix metalloproteinase-9 (P14780 whole entry): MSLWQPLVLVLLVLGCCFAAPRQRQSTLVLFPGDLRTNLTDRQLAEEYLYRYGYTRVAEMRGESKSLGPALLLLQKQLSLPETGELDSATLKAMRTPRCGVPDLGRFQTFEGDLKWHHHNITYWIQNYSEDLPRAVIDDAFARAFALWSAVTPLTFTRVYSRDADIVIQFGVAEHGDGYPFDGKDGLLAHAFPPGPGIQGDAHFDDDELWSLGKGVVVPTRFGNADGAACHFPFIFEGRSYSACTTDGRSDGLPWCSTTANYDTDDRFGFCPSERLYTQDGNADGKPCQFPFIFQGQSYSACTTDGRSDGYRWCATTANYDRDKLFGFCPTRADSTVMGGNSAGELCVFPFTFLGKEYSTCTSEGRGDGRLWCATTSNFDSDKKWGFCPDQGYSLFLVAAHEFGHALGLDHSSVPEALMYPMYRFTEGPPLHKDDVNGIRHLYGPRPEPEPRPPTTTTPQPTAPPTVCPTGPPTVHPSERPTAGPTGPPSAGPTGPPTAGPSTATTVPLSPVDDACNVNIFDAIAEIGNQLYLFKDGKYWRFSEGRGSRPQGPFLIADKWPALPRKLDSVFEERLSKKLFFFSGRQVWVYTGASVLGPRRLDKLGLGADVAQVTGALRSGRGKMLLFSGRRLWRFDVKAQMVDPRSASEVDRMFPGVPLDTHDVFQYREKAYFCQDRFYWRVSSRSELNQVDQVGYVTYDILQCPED
Chain of 72 kDa type IV collagenase (P08253 whole entry): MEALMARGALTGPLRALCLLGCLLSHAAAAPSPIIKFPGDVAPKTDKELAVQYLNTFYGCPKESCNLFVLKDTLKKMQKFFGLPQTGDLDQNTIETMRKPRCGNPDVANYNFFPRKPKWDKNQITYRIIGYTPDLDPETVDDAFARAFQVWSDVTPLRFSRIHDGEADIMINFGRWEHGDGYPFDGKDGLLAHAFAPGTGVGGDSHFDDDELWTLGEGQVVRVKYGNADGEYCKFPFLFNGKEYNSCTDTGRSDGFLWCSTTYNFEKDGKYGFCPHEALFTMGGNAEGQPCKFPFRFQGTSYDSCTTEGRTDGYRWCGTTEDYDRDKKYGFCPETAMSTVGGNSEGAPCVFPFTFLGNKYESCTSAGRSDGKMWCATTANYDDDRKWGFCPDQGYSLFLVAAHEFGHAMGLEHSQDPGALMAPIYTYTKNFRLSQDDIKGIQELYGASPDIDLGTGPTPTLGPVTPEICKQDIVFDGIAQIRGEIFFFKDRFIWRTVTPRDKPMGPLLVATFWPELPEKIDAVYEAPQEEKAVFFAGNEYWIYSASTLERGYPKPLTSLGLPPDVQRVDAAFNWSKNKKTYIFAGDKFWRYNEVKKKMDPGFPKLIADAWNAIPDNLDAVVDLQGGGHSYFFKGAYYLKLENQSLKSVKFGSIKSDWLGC

IC50 [1] [µM]	IC50 [2] [µM]	IC50 [3] [µM]	IC50 [4] [µM]	Compound
128	107	114	105	O=C(OCc1ccc2c(c1)OCO2)c1cccc(=O)[nH]1
25	5	67	46	O=C(OCc1cccc(Cl)c1)c1cccc(=O)[nH]1
50	70	68	71	CC#CCOC(=O)c1cccc(=O)[nH]1
114	79	140	17	O=C(OCc1cc(F)ccc1F)c1cccc(S)n1
30	65	69	69	O=C(OCc1ccccc1)c1cccc(=O)[nH]1
> 150	108	> 150	> 150	O=C(OCc1ccccc1Br)c1cccc(S)n1
120	108	120	112	O=C(OCc1ccc(F)cc1)c1cccc(S)n1
> 150	> 150	> 150	> 150	CCCCCCn1cc(C2=NCCO2)nn1
28	> 150	> 150	82	O=C(OCc1cccc(C(F)(F)F)c1)c1cccc(=O)[nH]1
75	42	50	52	O=C(OCc1cccc(-c2ccccc2)c1)c1cccc(=S)[nH]1
119	110	150	135	O=C(OCc1ccc(-c2ccccc2)cc1)c1cccc(=S)[nH]1
31	67	67	67	CC(C)OC(=O)c1cccc(=O)[nH]1
42	33	> 150	99	O=C(OCc1cccc(-c2ccccc2)c1)c1cccc(=O)[nH]1
99	100	119	101	O=C(Oc1ccc2ccccc2c1)c1cccc(S)n1
81	107	114	105	O=C(OCc1ccc(Br)cc1)c1cccc(=O)[nH]1
78	46	75	71	O=C(OCc1cccc(Oc2ccccc2)c1)c1cccc(S)n1
56	73	70	65	O=C(Oc1cccs1)c1cccc(=O)[nH]1
